Experimental data: ChEMBL document CHEMBL2396592, “Discovery of Dap-3 polymyxin analogues for the treatment of multidrug-resistant Gram-negative nosocomial infections” (J Med Chem, 2013)
In brackets after ≈: the same amount, converted by molar mass. Where a SMILES comes first, the peptide text is derived from it. Bridges are numbered along the chain shown (N, C = ends). [ ]: non-standard residue; d: D form. The star is where a group is joined. Isonicotinoyl(2-Ph) = O=C(c1ccnc(-c2ccccc2)c1)*; Benzoyl(4-Ph) = O=C(c1ccc(-c2ccccc2)cc1)*; X7 = N#Cc1ccc(-c2cc(C(=O)*)ccc2Cl)cc1; X12 = O=C(c1ccc(Cl)c(-c2ccccc2)c1)*; X19 = O=C(c1ccnc(-c2cccc(Cl)c2)c1)*; X4 = O=C(c1ccnc(-c2ccc(Cl)cc2)c1)*; X5 = O=C(c1ccc(Cl)c(-c2ccccn2)c1)*; X9 = COc1ccc(-c2cc(C(=O)*)ccn2)cc1; X10 = O=C(c1ccnc(-c2ccccc2Cl)c1)*; X13 = COc1ccc(-c2ccccc2)cc1C(=O)*; X1 = O=C(c1cnnc(-c2ccccc2)c1)*; Dab = NCC[C@H](N)C(=O)O; Dap = NC[C@H](N)C(=O)O

Tests used:
Pseudomonas aeruginosa [1] = assay: Antibacterial activity against polymyxin-resistant Pseudomonas aeruginosa clinical isolate 1646 assessed as growth inhibition by broth microdilution method; type: functional
Method in brief: (§1)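 Test strain PA-1646 is a P. aeruginosa isolate with a mutated PmrAB two-component system. The system is constitutively active, so the modified lipid A moiety is constantly expressed on the cell surface, giving a polymyxin-resistant phenotype.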

Acinetobacter baumannii [2] = assay: Antibacterial activity against polymyxin-resistant Acinetobacter baumannii clinical isolate 1649 assessed as growth inhibition by broth microdilution method; type: functional
Klebsiella pneumoniae = assay: Antibacterial activity against polymyxin-sensitive ESBL-positive Klebsiella pneumoniae clinical isolate 3700 assessed as growth inhibition by broth microdilution method; type: functional
[3] = Cytotoxicity against human RPTEC after 24 hrs by LDH assay; type: cell-based; details: RPTEC cells, read-out: TC50
Method in brief: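 Primary human renal proximal tubule epithelial cells in REGM (EGF, hydrocortisone, epinephrine, insulin, T3, transferrin, gentamycin/amphotericin-B, FBS). After 72 h of growth at 37 °C, 5% CO2, cells were exposed for 24 h to aqueous compound at 100, 67, 44, 30, 20 and 13 μM. LDH release into the supernatant was measured by kit and TC50 (μM) derived, with PMB and PMBN as controls.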

Pseudomonas aeruginosa [4] = assay: Bactericidal activity against polymyxin-resistant Pseudomonas aeruginosa clinical isolate 1646; type: functional; method in brief: as §1
Pseudomonas aeruginosa [5] = assay: Antibacterial activity against polymyxin-sensitive Pseudomonas aeruginosa 1401 assessed as growth inhibition by broth microdilution method; type: functional
Method in brief: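 CLSI broth microdilution MIC against P. aeruginosa 1401 (PA01) and 1402 (UC12120), the two strains used in the mouse thigh model.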

Escherichia coli = assay: Antibacterial activity against polymyxin-sensitive Escherichia coli isolate 1 assessed as growth inhibition by broth microdilution method; type: functional
Acinetobacter baumannii [6] = assay: Bactericidal activity against polymyxin-resistant Acinetobacter baumannii clinical isolate 1649; type: functional
Acinetobacter baumannii [7] = assay: Antibacterial activity against polymyxin-sensitive Acinetobacter baumannii clinical isolate 3167 assessed as growth inhibition by broth microdilution method; type: functional

CC(C)C[C@@H]1NC(=O)[C@@H](Cc2ccccc2)NC(=O)[C@H](CCN)NC(=O)[C@@H](NC(=O)[C@H](CN)NC(=O)[C@@H](NC(=O)[C@H](CCN)NC(=O)c2ccnc(-c3ccccc3Cl)c2)[C@@H](C)O)CCNC(=O)[C@H]([C@@H](C)O)NC(=O)[C@H](CCN)NC(=O)[C@H](CCN)NC1=O (X10-[Dab]T[Dap][Dab][Dab][dF]L[Dab][Dab]T; lactam 4-C)
MIC (Pseudomonas aeruginosa [1]): 4 µg/mL | MIC (Acinetobacter baumannii [2]): 1 µg/mL | MIC (Klebsiella pneumoniae): 0.25 µg/mL | CC50 at 24 h [3]: 86 µM | MBC (Pseudomonas aeruginosa [4]): 16 µg/mL (≈ 12.6 µM) | MIC (Pseudomonas aeruginosa [5]): 0.5 µg/mL | MIC (Escherichia coli): 0.125 µg/mL | MBC (Acinetobacter baumannii [6]): 1 µg/mL (≈ 0.791 µM) | MIC (Acinetobacter baumannii [7]): 0.25 µg/mL

CC(C)C[C@@H]1NC(=O)[C@@H](Cc2ccccc2)NC(=O)[C@H](CCN)NC(=O)[C@@H](NC(=O)[C@H](CN)NC(=O)[C@@H](NC(=O)[C@H](CCN)NC(=O)c2cnnc(-c3ccccc3)c2)[C@@H](C)O)CCNC(=O)[C@H]([C@@H](C)O)NC(=O)[C@H](CCN)NC(=O)[C@H](CCN)NC1=O (X1-[Dab]T[Dap][Dab][Dab][dF]L[Dab][Dab]T; lactam 4-C)
MIC (Pseudomonas aeruginosa [1]): 2 µg/mL | MIC (Acinetobacter baumannii [2]): 2 µg/mL | MIC (Klebsiella pneumoniae): 0.125 µg/mL | CC50 at 24 h [3]: 84 µM | MBC (Pseudomonas aeruginosa [4]): 8 µg/mL (≈ 6.5 µM) | MIC (Pseudomonas aeruginosa [5]): 0.25 µg/mL | MIC (Escherichia coli): 0.125 µg/mL | MBC (Acinetobacter baumannii [6]): 4 µg/mL (≈ 3.25 µM) | MIC (Acinetobacter baumannii [7]): 0.25 µg/mL

COc1ccc(-c2cc(C(=O)N[C@@H](CCN)C(=O)N[C@H](C(=O)N[C@@H](CN)C(=O)N[C@H]3CCNC(=O)[C@H]([C@@H](C)O)NC(=O)[C@H](CCN)NC(=O)[C@H](CCN)NC(=O)[C@H](CC(C)C)NC(=O)[C@@H](Cc4ccccc4)NC(=O)[C@H](CCN)NC3=O)[C@@H](C)O)ccn2)cc1 (X9-[Dab]T[Dap][Dab][Dab][dF]L[Dab][Dab]T; lactam 4-C)
MIC (Pseudomonas aeruginosa [1]): 2 µg/mL | MIC (Acinetobacter baumannii [2]): 2 µg/mL | MIC (Klebsiella pneumoniae): 0.25 µg/mL | CC50 at 24 h [3]: 78 µM | MBC (Pseudomonas aeruginosa [4]): 8 µg/mL (≈ 6.35 µM) | MIC (Pseudomonas aeruginosa [5]): 0.5 µg/mL | MIC (Escherichia coli): 0.25 µg/mL | MBC (Acinetobacter baumannii [6]): 2 µg/mL (≈ 1.59 µM) | MIC (Acinetobacter baumannii [7]): 0.25 µg/mL

CC(C)C[C@@H]1NC(=O)[C@@H](Cc2ccccc2)NC(=O)[C@H](CCN)NC(=O)[C@@H](NC(=O)[C@H](CN)NC(=O)[C@@H](NC(=O)[C@H](CCN)NC(=O)c2ccc(Cl)c(-c3ccc(C#N)cc3)c2)[C@@H](C)O)CCNC(=O)[C@H]([C@@H](C)O)NC(=O)[C@H](CCN)NC(=O)[C@H](CCN)NC1=O (X7-[Dab]T[Dap][Dab][Dab][dF]L[Dab][Dab]T; lactam 4-C)
MIC (Pseudomonas aeruginosa [1]): 1 µg/mL | MIC (Acinetobacter baumannii [2]): 4 µg/mL | MIC (Klebsiella pneumoniae): 0.5 µg/mL | CC50 at 24 h [3]: 20 µM | MBC (Pseudomonas aeruginosa [4]): 4 µg/mL (≈ 3.1 µM) | MIC (Pseudomonas aeruginosa [5]): 1 µg/mL | MIC (Escherichia coli): 0.5 µg/mL | MBC (Acinetobacter baumannii [6]): 4 µg/mL (≈ 3.1 µM) | MIC (Acinetobacter baumannii [7]): 0.5 µg/mL

CC(C)C[C@@H]1NC(=O)[C@@H](Cc2ccccc2)NC(=O)[C@H](CCN)NC(=O)[C@@H](NC(=O)[C@H](CN)NC(=O)[C@@H](NC(=O)[C@H](CCN)NC(=O)c2ccnc(-c3ccccc3)c2)[C@@H](C)O)CCNC(=O)[C@H]([C@@H](C)O)NC(=O)[C@H](CCN)NC(=O)[C@H](CCN)NC1=O ({Isonicotinoyl(2-Ph)}-[Dab]T[Dap][Dab][Dab][dF]L[Dab][Dab]T; lactam 4-C)
MIC (Pseudomonas aeruginosa [1]): 2 µg/mL | MIC (Acinetobacter baumannii [2]): 1 µg/mL | MIC (Klebsiella pneumoniae): 0.25 µg/mL | CC50 at 24 h [3]: 82 µM | MBC (Pseudomonas aeruginosa [4]): 4 µg/mL (≈ 3.25 µM) | MIC (Pseudomonas aeruginosa [5]): 0.25 µg/mL | MIC (Escherichia coli): 0.125 µg/mL | MBC (Acinetobacter baumannii [6]): 1 µg/mL (≈ 0.813 µM) | MIC (Acinetobacter baumannii [7]): 0.25 µg/mL

CC(C)C[C@@H]1NC(=O)[C@@H](Cc2ccccc2)NC(=O)[C@H](CCN)NC(=O)[C@@H](NC(=O)[C@H](CN)NC(=O)[C@@H](NC(=O)[C@H](CCN)NC(=O)c2ccnc(-c3ccc(Cl)cc3)c2)[C@@H](C)O)CCNC(=O)[C@H]([C@@H](C)O)NC(=O)[C@H](CCN)NC(=O)[C@H](CCN)NC1=O (X4-[Dab]T[Dap][Dab][Dab][dF]L[Dab][Dab]T; lactam 4-C)
MIC (Pseudomonas aeruginosa [1]): 1 µg/mL | MIC (Acinetobacter baumannii [2]): 1 µg/mL | MIC (Klebsiella pneumoniae): 0.25 µg/mL | CC50 at 24 h [3]: 30 µM | MBC (Pseudomonas aeruginosa [4]): 1 µg/mL (≈ 0.791 µM) | MIC (Pseudomonas aeruginosa [5]): 0.5 µg/mL | MIC (Escherichia coli): 0.25 µg/mL | MBC (Acinetobacter baumannii [6]): 1 µg/mL (≈ 0.791 µM) | MIC (Acinetobacter baumannii [7]): 0.25 µg/mL

CC(C)C[C@@H]1NC(=O)[C@@H](Cc2ccccc2)NC(=O)[C@H](CCN)NC(=O)[C@@H](NC(=O)[C@H](CN)NC(=O)[C@@H](NC(=O)[C@H](CCN)NC(=O)c2ccc(-c3ccccc3)cc2)[C@@H](C)O)CCNC(=O)[C@H]([C@@H](C)O)NC(=O)[C@H](CCN)NC(=O)[C@H](CCN)NC1=O ({Benzoyl(4-Ph)}-[Dab]T[Dap][Dab][Dab][dF]L[Dab][Dab]T; lactam 4-C)
MIC (Pseudomonas aeruginosa [1]): 0.5 µg/mL | MIC (Acinetobacter baumannii [2]): 1 µg/mL | MIC (Klebsiella pneumoniae): 0.25 µg/mL | CC50 at 24 h [3]: 28 µM | MBC (Pseudomonas aeruginosa [4]): 1 µg/mL (≈ 0.813 µM) | MIC (Pseudomonas aeruginosa [5]): 0.5 µg/mL | MIC (Escherichia coli): 0.25 µg/mL | MBC (Acinetobacter baumannii [6]): 1 µg/mL (≈ 0.813 µM) | MIC (Acinetobacter baumannii [7]): 0.25 µg/mL

CC(C)C[C@@H]1NC(=O)[C@@H](Cc2ccccc2)NC(=O)[C@H](CCN)NC(=O)[C@@H](NC(=O)[C@H](CN)NC(=O)[C@@H](NC(=O)[C@H](CCN)NC(=O)c2ccc(Cl)c(-c3ccccc3)c2)[C@@H](C)O)CCNC(=O)[C@H]([C@@H](C)O)NC(=O)[C@H](CCN)NC(=O)[C@H](CCN)NC1=O (X12-[Dab]T[Dap][Dab][Dab][dF]L[Dab][Dab]T; lactam 4-C)
MIC (Pseudomonas aeruginosa [1]): 0.5 µg/mL | MIC (Acinetobacter baumannii [2]): 1 µg/mL | MIC (Klebsiella pneumoniae): 0.25 µg/mL | CC50 at 24 h [3]: 14 µM | MBC (Pseudomonas aeruginosa [4]): 1 µg/mL (≈ 0.791 µM) | MIC (Pseudomonas aeruginosa [5]): 1 µg/mL | MIC (Escherichia coli): 0.25 µg/mL | MBC (Acinetobacter baumannii [6]): 1 µg/mL (≈ 0.791 µM) | MIC (Acinetobacter baumannii [7]): 0.5 µg/mL

CC(C)C[C@@H]1NC(=O)[C@@H](Cc2ccccc2)NC(=O)[C@H](CCN)NC(=O)[C@@H](NC(=O)[C@H](CN)NC(=O)[C@@H](NC(=O)[C@H](CCN)NC(=O)c2ccc(Cl)c(-c3ccccn3)c2)[C@@H](C)O)CCNC(=O)[C@H]([C@@H](C)O)NC(=O)[C@H](CCN)NC(=O)[C@H](CCN)NC1=O (X5-[Dab]T[Dap][Dab][Dab][dF]L[Dab][Dab]T; lactam 4-C)
MIC (Pseudomonas aeruginosa [1]): 4 µg/mL | MIC (Acinetobacter baumannii [2]): 4 µg/mL | MIC (Klebsiella pneumoniae): 0.25 µg/mL | CC50 at 24 h [3]: 72 µM | MBC (Pseudomonas aeruginosa [4]): 16 µg/mL (≈ 12.6 µM) | MIC (Pseudomonas aeruginosa [5]): 1 µg/mL | MIC (Escherichia coli): 0.25 µg/mL | MBC (Acinetobacter baumannii [6]): 4 µg/mL (≈ 3.16 µM) | MIC (Acinetobacter baumannii [7]): 0.25 µg/mL

COc1ccc(-c2ccccc2)cc1C(=O)N[C@@H](CCN)C(=O)N[C@H](C(=O)N[C@@H](CN)C(=O)N[C@H]1CCNC(=O)[C@H]([C@@H](C)O)NC(=O)[C@H](CCN)NC(=O)[C@H](CCN)NC(=O)[C@H](CC(C)C)NC(=O)[C@@H](Cc2ccccc2)NC(=O)[C@H](CCN)NC1=O)[C@@H](C)O (X13-[Dab]T[Dap][Dab][Dab][dF]L[Dab][Dab]T; lactam 4-C)
MIC (Pseudomonas aeruginosa [1]): 2 µg/mL | MIC (Acinetobacter baumannii [2]): 4 µg/mL | MIC (Klebsiella pneumoniae): 0.25 µg/mL | CC50 at 24 h [3]: 19 µM | MBC (Pseudomonas aeruginosa [4]): 2 µg/mL (≈ 1.59 µM) | MIC (Pseudomonas aeruginosa [5]): 0.5 µg/mL | MIC (Escherichia coli): 0.5 µg/mL | MBC (Acinetobacter baumannii [6]): 4 µg/mL (≈ 3.18 µM) | MIC (Acinetobacter baumannii [7]): 0.25 µg/mL

CC(C)C[C@@H]1NC(=O)[C@@H](Cc2ccccc2)NC(=O)[C@H](CCN)NC(=O)[C@@H](NC(=O)[C@H](CN)NC(=O)[C@@H](NC(=O)[C@H](CCN)NC(=O)c2ccnc(-c3cccc(Cl)c3)c2)[C@@H](C)O)CCNC(=O)[C@H]([C@@H](C)O)NC(=O)[C@H](CCN)NC(=O)[C@H](CCN)NC1=O (X19-[Dab]T[Dap][Dab][Dab][dF]L[Dab][Dab]T; lactam 4-C)
MIC (Pseudomonas aeruginosa [1]): 1 µg/mL | MIC (Acinetobacter baumannii [2]): 0.5 µg/mL | MIC (Klebsiella pneumoniae): 0.5 µg/mL | CC50 at 24 h [3]: 34 µM | MBC (Pseudomonas aeruginosa [4]): 1 µg/mL (≈ 0.791 µM) | MIC (Pseudomonas aeruginosa [5]): 0.5 µg/mL | MIC (Escherichia coli): 0.125 µg/mL | MBC (Acinetobacter baumannii [6]): 0.5 µg/mL (≈ 0.395 µM) | MIC (Acinetobacter baumannii [7]): 0.25 µg/mL
